Results as given in ChEMBL document CHEMBL1135836, “Cyclodextrin-derived host molecules as reversal agents for the neuromuscular blocker rocuronium bromide: synthesis and structure-activity relationships” (J Med Chem, 2002).

Tests used:
Type in all cases: functional
Cavia porcellus [1] = assay: In vivo reversal activity versus ~90% block by rocuronium in guinea pig
Method in brief: (§1)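 Male Dunkin-Hartley guinea pigs (600-900 g), anaesthetized ip with pentobarbitone 10 mg/kg plus urethane 1000 mg/kg, tracheotomized and ventilated. Continuous iv rocuronium infusion (~10 nmol kg-1 min-1) was raised to a steady 85-90% block. Increasing iv doses of agent were given cumulatively. ED50 = 50% recovery versus preblock twitch, by regression. Mean ± SEM of at least two experiments, or one.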

Cavia porcellus [2] = assay: In vivo reversal activity versus ~90% block by rocuronium in guinea pig, expressed as % of maximum reversal at 0.3 umol/kg conc.; method in brief: as §1
Mus musculus [3] = species: Mus musculus; assay: In vitro reversal activity versus ~90% block by rocuronium in isolated mouse hemidiaphragm, expressed as % of maximum reversal at 5.4 uM conc.
Mus musculus [4] = species: Mus musculus; assay: In vitro reversal activity versus ~90% block by rocuronium in isolated mouse hemidiaphragm, expressed as effective conc.
Cavia porcellus [5] = assay: In vivo reversal activity versus ~90% block by rocuronium in guinea pig, expressed as % of maximum reversal at 16 umol/kg conc.
Method in brief: (§2)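 Male Dunkin-Hartley guinea pigs (600-900 g) anaesthetized ip with pentobarbitone 10 mg/kg plus urethane 1000 mg/kg, tracheotomized and artificially ventilated. Continuous iv rocuronium bromide infusion (~10 nmol kg-1 min-1) raised until steady-state twitch block of 85-90%. Increasing single iv doses of reversal agent given by a separate catheter. Max reversal is peak twitch recovery versus preblock height at highest dose tested; means ± SEM, n ≥ 2 or single experiment.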

Mus musculus [6] = species: Mus musculus; assay: In vitro reversal activity versus ~90% block by rocuronium in isolated mouse hemidiaphragm, expressed as % of maximum reversal at 18 uM conc.
Cavia porcellus [7] = assay: In vivo reversal activity versus ~90% block by rocuronium in guinea pig, expressed as % of maximum reversal at 0.5 umol/kg conc.; method in brief: as §1
Cavia porcellus [8] = assay: In vivo reversal activity versus ~90% block by rocuronium in guinea pig, expressed as % of maximum reversal at 15 umol/kg conc.; method in brief: as §2
Mus musculus [9] = species: Mus musculus; assay: In vitro reversal activity versus ~90% block by rocuronium in isolated mouse hemidiaphragm, expressed as % of maximum reversal at 3.6 uM conc.

SMILES | ED50 (Cavia porcellus [1]) [µmol/kg] | Max reversal (Cavia porcellus [2]) [%] | Max reversal (Mus musculus [3]) [%] | EC50 (Mus musculus [4]) [µM] | Max reversal (Cavia porcellus [5]) [%] | Max reversal (Mus musculus [6]) [%] | Max reversal (Cavia porcellus [7]) [%] | Max reversal (Cavia porcellus [8]) [%] | Max reversal (Mus musculus [9]) [%]
O=C([O-])CCCCSCC1O[C@@H]2O[C@@H]3C(CSCCCCC(=O)[O-])O[C@H](O[C@@H]4C(CSCCCCC(=O)[O-])O[C@H](O[C@@H]5C(CSCCCCC(=O)[O-])O[C@H](O[C@@H]6C(CSCCCCC(=O)[O-])O[C@H](O[C@@H]7C(CSCCCCC(=O)[O-])O[C@H](O[C@@H]8C(CSCCCCC(=O)[O-])O[C@H](O[C@@H]9C(CSCCCCC(=O)[O-])O[C@H](O[C@H]1C(O)C2O)C(O)C9O)C(O)C8O)C(O)C7O)C(O)C6O)C(O)C5O)C(O)C4O)C(O)C3O.[Na+].[Na+].[Na+].[Na+].[Na+].[Na+].[Na+].[Na+] (stereo partly specified) | 0.07 | 99 | 98.9 | 1.8 | – | – | – | – | –
O=C([O-])c1cccc(SCC2O[C@@H]3O[C@@H]4C(CO)O[C@H](O[C@@H]5C(CO)O[C@H](O[C@@H]6C(CO)O[C@H](O[C@@H]7C(CO)O[C@H](O[C@@H]8C(CO)O[C@H](O[C@@H]9C(CO)O[C@H](O[C@@H]%10C(CO)O[C@H](O[C@H]2C(O)C3O)C(O)C%10O)C(O)C9O)C(O)C8O)C(O)C7O)C(O)C6O)C(O)C5O)C(O)C4O)c1.[Na+] (stereo partly specified) | 2.41 | – | – | > 18 | 102.7 | 36.1 | – | – | –
O=C([O-])c1ccccc1C(=O)NCCSCC1O[C@@H]2O[C@@H]3C(CSCCNC(=O)c4ccccc4C(=O)[O-])O[C@H](O[C@@H]4C(CSCCNC(=O)c5ccccc5C(=O)[O-])O[C@H](O[C@@H]5C(CSCCNC(=O)c6ccccc6C(=O)[O-])O[C@H](O[C@@H]6C(CSCCNC(=O)c7ccccc7C(=O)[O-])O[C@H](O[C@@H]7C(CSCCNC(=O)c8ccccc8C(=O)[O-])O[C@H](O[C@@H]8C(CSCCNC(=O)c9ccccc9C(=O)[O-])O[C@H](O[C@@H]9C(CSCCNC(=O)c%10ccccc%10C(=O)[O-])O[C@H](O[C@H]1C(O)C2O)C(O)C9O)C(O)C8O)C(O)C7O)C(O)C6O)C(O)C5O)C(O)C4O)C(O)C3O.[Na+].[Na+].[Na+].[Na+].[Na+].[Na+].[Na+].[Na+] (stereo partly specified) | 0.09 | – | 88.3 | 0.1 | – | – | 94.5 | – | –
O=C([O-])Cc1cccc(SCC2O[C@@H]3O[C@@H]4C(CO)O[C@H](O[C@@H]5C(CO)O[C@H](O[C@@H]6C(CO)O[C@H](O[C@@H]7C(CO)O[C@H](O[C@@H]8C(CO)O[C@H](O[C@@H]9C(CO)O[C@H](O[C@@H]%10C(CO)O[C@H](O[C@H]2C(O)C3O)C(O)C%10O)C(O)C9O)C(O)C8O)C(O)C7O)C(O)C6O)C(O)C5O)C(O)C4O)c1.[Na+] (stereo partly specified) | 1.67 | – | – | > 18 | 92.8 | 30.4 | – | – | –
O=C([O-])CCCSCC1O[C@@H]2O[C@@H]3C(CO)O[C@H](O[C@@H]4C(CO)O[C@H](O[C@@H]5C(CO)O[C@H](O[C@@H]6C(CO)O[C@H](O[C@@H]7C(CO)O[C@H](O[C@@H]8C(CO)O[C@H](O[C@@H]9C(CO)O[C@H](O[C@H]1C(O)C2O)C(O)C9O)C(O)C8O)C(O)C7O)C(O)C6O)C(O)C5O)C(O)C4O)C(O)C3O.[Na+] (stereo partly specified) | – | – | – | > 18 | – | 14.4 | – | – | –
CC(C)(CSCC1O[C@@H]2O[C@@H]3C(CSCC(C)(C)C(=O)[O-])O[C@H](O[C@@H]4C(CSCC(C)(C)C(=O)[O-])O[C@H](O[C@@H]5C(CSCC(C)(C)C(=O)[O-])O[C@H](O[C@@H]6C(CSCC(C)(C)C(=O)[O-])O[C@H](O[C@@H]7C(CSCC(C)(C)C(=O)[O-])O[C@H](O[C@@H]8C(CSCC(C)(C)C(=O)[O-])O[C@H](O[C@@H]9C(CSCC(C)(C)C(=O)[O-])O[C@H](O[C@H]1C(O)C2O)C(O)C9O)C(O)C8O)C(O)C7O)C(O)C6O)C(O)C5O)C(O)C4O)C(O)C3O)C(=O)[O-].[Na+].[Na+].[Na+].[Na+].[Na+].[Na+].[Na+].[Na+] (stereo partly specified) | 1.32 | – | – | 20.3 | – | 47.6 | – | 98.8 | –
O=C([O-])CCc1cccc(SCC2O[C@@H]3O[C@@H]4C(CSc5cccc(CCC(=O)[O-])c5)O[C@H](O[C@@H]5C(CSc6cccc(CCC(=O)[O-])c6)O[C@H](O[C@@H]6C(CSc7cccc(CCC(=O)[O-])c7)O[C@H](O[C@@H]7C(CSc8cccc(CCC(=O)[O-])c8)O[C@H](O[C@@H]8C(CSc9cccc(CCC(=O)[O-])c9)O[C@H](O[C@@H]9C(CSc%10cccc(CCC(=O)[O-])c%10)O[C@H](O[C@@H]%10C(CSc%11cccc(CCC(=O)[O-])c%11)O[C@H](O[C@H]2C(O)C3O)C(O)C%10O)C(O)C9O)C(O)C8O)C(O)C7O)C(O)C6O)C(O)C5O)C(O)C4O)c1.[Na+].[Na+].[Na+].[Na+].[Na+].[Na+].[Na+].[Na+] (stereo partly specified) | 22.8 | – | – | 14.8 | 35.3 | 65.2 | – | – | –
O=C([O-])CCCSCC1O[C@@H]2O[C@@H]3C(CSCCCC(=O)[O-])O[C@H](O[C@@H]4C(CSCCCC(=O)[O-])O[C@H](O[C@@H]5C(CSCCCC(=O)[O-])O[C@H](O[C@@H]6C(CSCCCC(=O)[O-])O[C@H](O[C@@H]7C(CSCCCC(=O)[O-])O[C@H](O[C@H]1C(O)C2O)C(O)C7O)C(O)C6O)C(O)C5O)C(O)C4O)C(O)C3O.[Na+].[Na+].[Na+].[Na+].[Na+].[Na+] (stereo partly specified) | > 16 | – | – | > 18 | 3.4 | 5.3 | – | – | –
O=C([O-])CCCSCC1O[C@@H]2O[C@@H]3C(CSCCCC(=O)[O-])O[C@H](O[C@@H]4C(CSCCCC(=O)[O-])O[C@H](O[C@@H]5C(CSCCCC(=O)[O-])O[C@H](O[C@@H]6C(CSCCCC(=O)[O-])O[C@H](O[C@@H]7C(CSCCCC(=O)[O-])O[C@H](O[C@@H]8C(CSCCCC(=O)[O-])O[C@H](O[C@@H]9C(CSCCCC(=O)[O-])O[C@H](O[C@H]1C(O)C2O)C(O)C9O)C(O)C8O)C(O)C7O)C(O)C6O)C(O)C5O)C(O)C4O)C(O)C3O.[Na+].[Na+].[Na+].[Na+].[Na+].[Na+].[Na+].[Na+] (stereo partly specified) | 0.06 | 93.4 | – | 1.4 | – | – | – | – | 98.5
O=C([O-])CSCC1O[C@@H]2O[C@@H]3C(CO)O[C@H](O[C@@H]4C(CO)O[C@H](O[C@@H]5C(CO)O[C@H](O[C@@H]6C(CO)O[C@H](O[C@@H]7C(CO)O[C@H](O[C@@H]8C(CO)O[C@H](O[C@@H]9C(CO)O[C@H](O[C@H]1C(O)C2O)C(O)C9O)C(O)C8O)C(O)C7O)C(O)C6O)C(O)C5O)C(O)C4O)C(O)C3O.[Na+] (stereo partly specified) | 5.79 | – | – | 60.8 | 96.5 | 28.9 | – | – | –
O=S(=O)([O-])CCSCC1O[C@@H]2O[C@@H]3C(CSCCS(=O)(=O)[O-])O[C@H](O[C@@H]4C(CSCCS(=O)(=O)[O-])O[C@H](O[C@@H]5C(CSCCS(=O)(=O)[O-])O[C@H](O[C@@H]6C(CSCCS(=O)(=O)[O-])O[C@H](O[C@@H]7C(CSCCS(=O)(=O)[O-])O[C@H](O[C@@H]8C(CSCCS(=O)(=O)[O-])O[C@H](O[C@@H]9C(CSCCS(=O)(=O)[O-])O[C@H](O[C@H]1C(O)C2O)C(O)C9O)C(O)C8O)C(O)C7O)C(O)C6O)C(O)C5O)C(O)C4O)C(O)C3O.[Na+].[Na+].[Na+].[Na+].[Na+].[Na+].[Na+].[Na+] (stereo partly specified) | 0.05 | – | – | 3.6 | – | – | 92.8 | – | 95.6
O=C([O-])CSCC1O[C@@H]2O[C@@H]3C(CSCC(=O)[O-])O[C@H](O[C@@H]4C(CSCC(=O)[O-])O[C@H](O[C@@H]5C(CSCC(=O)[O-])O[C@H](O[C@@H]6C(CSCC(=O)[O-])O[C@H](O[C@@H]7C(CSCC(=O)[O-])O[C@H](O[C@@H]8C(CSCC(=O)[O-])O[C@H](O[C@@H]9C(CSCC(=O)[O-])O[C@H](O[C@H]1C(O)C2O)C(O)C9O)C(O)C8O)C(O)C7O)C(O)C6O)C(O)C5O)C(O)C4O)C(O)C3O.[Na+].[Na+].[Na+].[Na+].[Na+].[Na+].[Na+].[Na+] (stereo partly specified) | 0.1 | – | – | 1.2 | – | – | 103.3 | – | 93.8
